Results as given in paper PMC3742633 (Molecular cancer therapeutics, 2013).

Legend:
[1] = target: recombinant human PFKFB3 protein (Homo sapiens, UniProt Q16875); test: Recombinant PFKFB3 kinase assay; assay type: biochemical
[2] = test system: Jurkat T cell leukemia cells; test: Cell viability, trypan blue exclusion; assay type: cell-based; conditions: Homo sapiens, 48 h, read-out: IC50 cytotoxic effects (viability)
Jurkat and H522 cells = test: F26BP measurement in cells; assay type: cell-based, human; conditions: three hours exposure
In short: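 Cells plated at 1×10^5/well, 24 h in RPMI or DMEM (5% CO2, 37°C), then exposed to test compound for 3 h. Cells triturated, washed twice in PBS, dissolved in […] NaOH. F26BP measured by coupled enzyme reaction and normalized to BCA protein. Triplicate or quadruplicate; unpaired two-tailed t-test.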

LLC tumors [3] = test: Lewis lung carcinoma; assay type: in vivo, C57Bl/6 mice
In short: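 C57Bl/6 mice (20 g) given 1×10^6 LLC cells s.c. in PBS. At 150–200 mg tumor mass, groups of 8 randomized to DMSO or test compound 25 mg/kg i.p. (methods: every 3 days ×4). Blinded caliper tumor mass and body mass recorded daily; lungs examined for metastases after 14 days. Separate subgroup at day 4: tumors assayed for F26BP, plus H&E and anti-cleaved caspase 3 immunohistochemistry on formalin-fixed paraffin sections.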

LLC tumors [4] = test: 18F-FDG micro-PET imaging of LLC-bearing mice; assay type: in vivo, C57Bl/6 mice; conditions: 25 mg/kg i.p. once, 45 minutes, normalized to FDG uptake in the cerebellum
In short: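 Tumor-bearing mice were anesthetized with isoflurane and given 200 μCi FDG i.v. by tail vein. Baseline 15-min static micro-PET scans were taken 45 min after tracer (OSEM, 6 subsets/4 iterations). Tumor and cerebellum regions of interest were quantified in quadruplicate. 24 h later, test compound 25 mg/kg i.p. once, then re-scan 45 min later.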

[5] = test system: CT26 colon adenocarcinoma cells; test: CT26 xenograft tumor growth; assay type: in vivo, Balb/C athymic mice; conditions: 25 mg/kg i.p. every 3 days × 4; similarly to irinotecan
U-87 glioblastoma cells = test: U-87 MG xenograft tumor growth; assay type: in vivo, Balb/C athymic mice; conditions: 25 mg/kg i.p. every 3 days × 4; compared with temozolomide
In short: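 U-87 MG cells from exponential culture (DMEM, 10% FCS) were washed and resuspended in PBS, and 1×10^6 cells were injected s.c. into 20 g Balb/C athymic mice. At 150–200 mg, tumours were randomised to DMSO, test compound (25 mg/kg i.p. every 3 days ×4) or temozolomide (30 mg/kg p.o., 3 days on/3 off). Blinded daily caliper mass = width²×length/2. Two experiments, n=8/group, mean±SD, unpaired two-tailed t-test.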

CCRF-CEM = test: NCI 60 cell line screen, Sulforhodamine B Assay; assay type: cell-based; conditions: Homo sapiens, 48 h
In short: (§1)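 Run through the NCI-60 screening service: human cancer cell lines exposed to test compound for 48 h. Growth read as cellular protein content by sulforhodamine B staining, and GI50 derived from this.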

MOLT-4 = test: NCI 60 cell line screen, Sulforhodamine B Assay; assay type: cell-based; conditions: Homo sapiens, MOLT-4, 48 h
In short: as §1

HOP-62 = test: NCI 60 cell line screen, Sulforhodamine B Assay; assay type: cell-based; conditions: Homo sapiens, HOP-62, 48 h
In short: as §1

HOP-92 = test: NCI 60 cell line screen, Sulforhodamine B Assay; assay type: cell-based; conditions: Homo sapiens, HOP-92, 48 h
In short: as §1

SF-539 = test: NCI 60 cell line screen, Sulforhodamine B Assay; assay type: cell-based; conditions: Homo sapiens, SF-539, 48 h
In short: as §1

SNB-15 = test: NCI 60 cell line screen, Sulforhodamine B Assay; assay type: cell-based; conditions: Homo sapiens, 48 h
In short: (§2)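 Run through the National Cancer Institute 60 cell line screening service on its panel of 59 human cancer lines in vitro. Cytostatic/toxic effect was read as cellular protein content (sulforhodamine B) over 48 h.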

U251 = test: NCI 60 cell line screen, Sulforhodamine B Assay; assay type: cell-based; conditions: Homo sapiens, U-251, 48 h
In short: as §2

MALME-3M = test: NCI 60 cell line screen, Sulforhodamine B Assay; assay type: cell-based; conditions: Homo sapiens, 48 h
In short: as §1

M14 = test: NCI 60 cell line screen, Sulforhodamine B Assay; assay type: cell-based; conditions: Homo sapiens, M14, 48 h
In short: as §1

UACC-257 = test: NCI 60 cell line screen, Sulforhodamine B Assay; assay type: cell-based; conditions: Homo sapiens, UACC-257, 48 h
In short: as §2

UACC-62 = test: NCI 60 cell line screen, Sulforhodamine B Assay; assay type: cell-based; conditions: Homo sapiens, UACC-62, 48 h
In short: as §2

IGROV1 = test: NCI 60 cell line screen, Sulforhodamine B Assay; assay type: cell-based; conditions: Homo sapiens, IGROV-1, 48 h
In short: as §1

OVCAR-3 = test: NCI 60 cell line screen, Sulforhodamine B Assay; assay type: cell-based; conditions: Homo sapiens, OVCAR-3, 48 h
In short: as §1

786–0 = test: NCI 60 cell line screen, Sulforhodamine B Assay; assay type: cell-based; conditions: Homo sapiens, 786-0, 48 h
In short: as §1

A498 = test: NCI 60 cell line screen, Sulforhodamine B Assay; assay type: cell-based; conditions: Homo sapiens, A498, 48 h
In short: as §1

CAKI-1 = test: NCI 60 cell line screen, Sulforhodamine B Assay; assay type: cell-based; conditions: Homo sapiens, CAKI-1, 48 h
In short: as §1

TK-10 = test: NCI 60 cell line screen, Sulforhodamine B Assay; assay type: cell-based; conditions: Homo sapiens, TK-10, 48 h
In short: as §2

UO-31 = test: NCI 60 cell line screen, Sulforhodamine B Assay; assay type: cell-based; conditions: Homo sapiens, UO-31, 48 h
In short: as §2

PC-3 = test: NCI 60 cell line screen, Sulforhodamine B Assay; assay type: cell-based; conditions: Homo sapiens, PC-3, 48 h
In short: as §1

DU-145 = test: NCI 60 cell line screen, Sulforhodamine B Assay; assay type: cell-based; conditions: Homo sapiens, DU-145, 48 h
In short: as §1

MCF7 = test: NCI 60 cell line screen, Sulforhodamine B Assay; assay type: cell-based; conditions: Homo sapiens, MCF7, 48 h
In short: as §1

BT-549 = test: NCI 60 cell line screen, Sulforhodamine B Assay; assay type: cell-based; conditions: Homo sapiens, BT-549, 48 h
In short: as §1

MDA-MB-468 = test: NCI 60 cell line screen, Sulforhodamine B Assay; assay type: cell-based; conditions: Homo sapiens, MDA-MB-468, 48 h
In short: as §1

[6] = four days after initiation, n=4

recombinant human PFKFB3 protein, sequence (Q16875 whole entry): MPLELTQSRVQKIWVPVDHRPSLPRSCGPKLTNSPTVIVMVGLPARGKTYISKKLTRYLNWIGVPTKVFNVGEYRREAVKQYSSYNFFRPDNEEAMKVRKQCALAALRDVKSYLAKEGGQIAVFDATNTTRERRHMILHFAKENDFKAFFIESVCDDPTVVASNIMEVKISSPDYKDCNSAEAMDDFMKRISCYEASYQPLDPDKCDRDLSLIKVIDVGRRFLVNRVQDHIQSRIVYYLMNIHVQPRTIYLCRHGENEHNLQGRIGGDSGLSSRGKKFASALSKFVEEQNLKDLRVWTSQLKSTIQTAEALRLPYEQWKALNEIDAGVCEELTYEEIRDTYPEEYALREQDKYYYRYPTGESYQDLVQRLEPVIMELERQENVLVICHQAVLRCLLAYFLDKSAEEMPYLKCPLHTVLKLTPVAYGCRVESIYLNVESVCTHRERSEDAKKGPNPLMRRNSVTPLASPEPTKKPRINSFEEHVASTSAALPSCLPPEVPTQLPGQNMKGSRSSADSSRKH

## O=C(C=Cc1ccc2ccccc2n1)c1ccncc1 [PFK15, 1-(4-pyridinyl)-3-(2-quinolinyl)-2-propen-1-one]
[1]
  IC50: 207 nM
[1]; relative to 3PO
  fold more activity against PFKFB3 than 3PO: approximately 100 fold
[2]
  IC50: 2420 nM
Jurkat and H522 cells
  effect on F26BP: reduced
LLC tumors [3]; PFK15 i.p., C57Bl/6 mice
  effect on body mass of LLC-bearing mice: without a major effect
LLC tumors [3]; PFK15 i.p., C57Bl/6 mice, 14 days
  growth of established LLC tumors: statistically significant reduction
LLC tumors [3]; after 14 days
  lung metastases in LLC-bearing mice: no lung metastases
LLC tumors [3]; [6]
  cells positive for cleaved caspase 3 by immunohistochemistry: marked increase
  tumor-associated F26BP: reduced
LLC tumors [4]
  reduction in 18F-FDG uptake: ~ 50%
[5]
  growth of colon adenocarcinomas (CT26): suppressed the growth
U-87 glioblastoma cells
  activity against glioblastoma growth (U-87 MG): lower than that observed by temozolomide
CCRF-CEM
  GI50: 3800 nM
MOLT-4
  GI50: 2240 nM
HOP-62
  GI50: 2340 nM
HOP-92
  GI50: 3020 nM
SF-539
  GI50: 2510 nM
SNB-15
  GI50: 11200 nM
U251
  GI50: 2040 nM
MALME-3M
  GI50: 3310 nM
M14
  GI50: 3720 nM
UACC-257
  GI50: 3980 nM
UACC-62
  GI50: 2510 nM
IGROV1
  GI50: 4370 nM
OVCAR-3
  GI50: 3160 nM
786–0
  GI50: 2000 nM
A498
  GI50: 11800 nM
CAKI-1
  GI50: 11500 nM
TK-10
  GI50: 4070 nM
UO-31
  GI50: 1620 nM
PC-3
  GI50: 3160 nM
DU-145
  GI50: 2240 nM
MCF7
  GI50: 1860 nM
BT-549
  GI50: 2750 nM
MDA-MB-468
  GI50: 1660 nM
